In the library only some 2.2% were active in any assay of this set; here they are far more common.
Yeast superoxide: caloric restriction mimetics inhibiting age-related superoxide in yeast. S. cerevisiae aged cells, superoxide DHE fluorescence; hits give low values. superoxide response (% of plate mean), % at 10 µM. hit rate 0.18% among 330,000. AID 2690;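 active = superoxide response under a set limit, about three screen SD below normal, cut at about 65% in these data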;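 also: yeast aged for seven days with compound at 30 °C before DHE staining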
PHOSPHO1 inh: blocks human PHOSPHO1 phosphatase activity. inhibition, % at 13.3 µM. AID 1565. Q8TCT1. recombinant PHOSPHO1, absorbance phosphatase assay. hit rate 1.1% among 290,000; in the data active = inhibition above about 60%
Target sequence (Q8TCT1 whole entry, looked up): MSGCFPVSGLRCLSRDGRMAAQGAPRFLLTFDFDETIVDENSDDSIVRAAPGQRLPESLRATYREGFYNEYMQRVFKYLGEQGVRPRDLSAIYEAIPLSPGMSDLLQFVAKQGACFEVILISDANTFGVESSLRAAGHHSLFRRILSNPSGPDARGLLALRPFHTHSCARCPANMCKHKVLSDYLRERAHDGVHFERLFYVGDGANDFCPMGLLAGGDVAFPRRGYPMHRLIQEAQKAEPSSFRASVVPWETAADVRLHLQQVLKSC
IMP-1 inh-1: blocks Pseudomonas aeruginosa IMP-1 metallo-beta-lactamase. hit rate 0.45% among 290,000. AID 1556. inhibition, % at 5.6 µM. purified IMP-1, nitrocefin hydrolysis, epi-absorbance fluorescence;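 active = inhibition above the mean plus 3 SD of all compounds in the same screening run, cut at about 4.5% in these data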
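Test system: recombinant IMP-1 enzyme, purified / Medium: HEPES buffer pH 7.1 with ZnSO4 and Brij 35 / Doses: single dose, 5.6 µM / Times: 25 °C, 15 min preincubation, 25 min reaction / Detection: Epi-absorbance via hydrolysed-nitrocefin quenching of white-plate fluorescence, 480/530 nm, EDTA stop / Evaluation: percent inhibition from optical density relative to buffer-blank wells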
PvdQ acylase: P. aeruginosa PvdQ acylase inhibition; purified PvdQ acylase, fluorescence plate reader; inhibition, % at 10 µM; hit rate 0.063% among 340,000; AID 488965; in the data active = inhibition above about 30%, passing the limit was not always enough
VIM-2 inh: inhibitors of Pseudomonas aeruginosa VIM-2 metallo-beta-lactamase; purified VIM-2, nitrocefin hydrolysis, epi-absorbance fluorescence; hit rate 0.89% among 290,000; inhibition, % at 5.6 µM; AID 1527;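 active = inhibition above the mean of all tested compounds plus 3 SD, cutoff set per screening run, cut at about 7.5% in these data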;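 also: red hydrolysis product quenches plate fluorescence so inhibitors raise well fluorescence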
IMP-1 inh-2: blocks IMP-1 metallo-beta-lactamase in VIM-2 selectivity screen. shares compounds with VIM-2 inh. purified IMP-1, nitrocefin hydrolysis, epi-absorbance fluorescence. inhibition, % at 5.6 µM. 1,300 tested, under 10 active. AID 1856; call rule not given here
VIM-2 FRET ctr: VIM-2 FRET inhibition, artifact counter-screen. hit rate 23% among 1,300. inhibition, % at 5.6 µM. purified VIM-2, CCF2 FRET substrate hydrolysis. shares compounds with VIM-2 inh;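 active = inhibition above the mean of all tested compounds plus 3 SD, cut at about 19% in these data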
TEM-1 inh: selectivity counter-screen for VIM-2 inhibitors: E. coli TEM-1 inhibitors. Purified TEM-1, nitrocefin hydrolysis, epi-absorbance fluorescence. shares compounds with VIM-2 inh. inhibition, % at 5.6 µM. hit rate 3% among 1,300;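 active = inhibition above that campaign's mean inhibition plus 3 SD, cut at about 0.46% in these data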
Target sequence (P62593 whole entry, looked up): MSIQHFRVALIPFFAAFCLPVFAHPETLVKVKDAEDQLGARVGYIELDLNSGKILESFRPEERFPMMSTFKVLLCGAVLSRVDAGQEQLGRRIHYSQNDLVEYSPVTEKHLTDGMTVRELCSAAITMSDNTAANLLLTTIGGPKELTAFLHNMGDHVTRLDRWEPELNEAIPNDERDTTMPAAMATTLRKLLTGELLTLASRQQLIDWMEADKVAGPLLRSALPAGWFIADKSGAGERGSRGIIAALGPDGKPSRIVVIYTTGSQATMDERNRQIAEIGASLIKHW
VIM-2 inh conf: confirmation of P. aeruginosa VIM-2 metallo-beta-lactamase inhibitors; hit rate 96% among 1,300; AID 2187; inhibition, % at 5.6 µM; purified VIM-2, nitrocefin hydrolysis, epi-absorbance; shares compounds with VIM-2 inh;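 active = inhibition of the VIM-2 beta-lactamase enzyme above about 11% from the earlier first-round screen, limit read from the data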
Large screens that a line does not name were inactive (follow-up assays come after a bar, where shown).

COc1ccc(CCNc2nc(-c3ccncc3)cs2)cc1OC	none
CN(Cc1nc2ccccc2c(=O)[nH]1)C(=O)c1cc(C2CC2)nn1-c1ccccc1	none (no result: PHOSPHO1 inh, IMP-1 inh-1, VIM-2 inh)
COc1ccc(Cc2nnc(NC(=O)C3CCCO3)s2)cc1OC (configuration not stated)	VIM-2 inh 56 | IMP-1 inh-2 inactive | VIM-2 FRET ctr inactive | TEM-1 inh inactive | VIM-2 inh conf inactive
Cc1oc2c(C)c3oc(=O)c(CCC(=O)N4C[C@H]5C[C@@H](C4)c4cccc(=O)n4C5)c(C)c3cc2c1C	none
O=C1OC(c2ccccc2)=N/C1=C\C=C\c1ccccc1[N+](=O)[O-]	VIM-2 inh 16 | IMP-1 inh-2 inactive | VIM-2 FRET ctr 30 | TEM-1 inh inactive | VIM-2 inh conf 9.9
Cn1c(C(=O)NC2CCCCC2)cc2c(=O)n(C)c3ccccc3c21	none
Cc1ccc(C(=O)Cn2c(=N)n(N)c3ccccc32)cc1	none
CCCn1c(=N)c(S(=O)(=O)c2ccccc2)cc2c(=O)n3cccc(C)c3nc21	VIM-2 inh 15 | IMP-1 inh-2 inactive | VIM-2 FRET ctr inactive | TEM-1 inh inactive | VIM-2 inh conf 23
COc1ccccc1C(=O)Nc1nnc(SCC(=O)NCC2CCCO2)s1 (configuration not stated)	VIM-2 inh 15 | IMP-1 inh-2 inactive | VIM-2 FRET ctr 33 | TEM-1 inh inactive | VIM-2 inh conf 21
COc1ccc(COCC(O)CN2CCC(CN3C(=O)c4cccc5cccc(c45)C3=O)CC2)cc1OC (configuration not stated)	VIM-2 inh 14 | IMP-1 inh-2 inactive | VIM-2 FRET ctr inactive | TEM-1 inh inactive | VIM-2 inh conf 27
CCN(CC)CCNC(=O)c1cc2c(=O)n(C)c3ccccc3c2s1	VIM-2 inh 18 | IMP-1 inh-2 inactive | VIM-2 FRET ctr inactive | TEM-1 inh inactive | VIM-2 inh conf 26
CC1CC(C)CN(C(=O)CSc2ncnc3sccc23)C1 (configuration not stated)	none (no result: PHOSPHO1 inh, IMP-1 inh-1, VIM-2 inh)
c1cn(CCCNc2ncnc3sc4c(c23)CCC4)cn1	VIM-2 inh 28 | IMP-1 inh-2 inactive | VIM-2 FRET ctr inactive | TEM-1 inh inactive | VIM-2 inh conf 56
Cc1cccn2c(=O)c3cc(C(=O)NCCc4ccccc4)c(=N)n(CCCn4ccnc4)c3nc12	VIM-2 inh 14 | IMP-1 inh-2 inactive | VIM-2 FRET ctr inactive | TEM-1 inh inactive | VIM-2 inh conf 51
CCCCN(C)C(=O)c1cc2c(Cl)nc3ccccc3c2s1	VIM-2 inh 13 | IMP-1 inh-2 inactive | VIM-2 FRET ctr inactive | TEM-1 inh inactive | VIM-2 inh conf 19
CCc1ccc(S(=O)(=O)N2CCN(C(=O)C3CCN(C(C)=O)CC3)CC2)cc1	none
S=c1[nH]nc(-c2cccnc2)n1C1CCCCC1	VIM-2 inh 16 | IMP-1 inh-2 inactive | VIM-2 FRET ctr 45 | TEM-1 inh inactive | VIM-2 inh conf 26
OCc1ccc(O)c2ncccc12	none
CN(CCNC(=O)c1cc2c(=O)n(C)c3ccccc3c2n1C)Cc1ccccc1	VIM-2 inh 17 | IMP-1 inh-2 inactive | VIM-2 FRET ctr inactive | TEM-1 inh inactive | VIM-2 inh conf 26
C=CCn1c(=N)c(C(=O)NCCCOC)cc2c(=O)n3cccc(C)c3nc21	VIM-2 inh 25 | IMP-1 inh-2 inactive | VIM-2 FRET ctr inactive | TEM-1 inh inactive | VIM-2 inh conf 29
CCCCN(CC)CCNC(=O)c1cc2c(=O)n(C)c3ccccc3c2s1	VIM-2 inh 21 | IMP-1 inh-2 inactive | VIM-2 FRET ctr inactive | TEM-1 inh inactive | VIM-2 inh conf 27
COc1ccccc1NC(=O)CSc1nc2c(sc3ccccc32)c(=O)n1CCN(C)C	none
CN1CCc2cc3c(c4c2[C@H]1[C@H](O)c1ccccc1-4)OCO3	VIM-2 inh 17 (no result: Yeast superoxide) | IMP-1 inh-2 inactive | VIM-2 FRET ctr inactive | TEM-1 inh inactive | VIM-2 inh conf 24
CCCN(CCC)CCCNc1ccc2nnc(-c3ccc(F)cc3)n2n1	VIM-2 inh 18 | IMP-1 inh-2 inactive | VIM-2 FRET ctr inactive | TEM-1 inh inactive | VIM-2 inh conf 22

Compound activity from PubChem BioAssay.
